The record followed here is ChEMBL document CHEMBL4184291, “Discovery of N-arylpyrroles as agonists of GPR120 for the treatment of type II diabetes” (Bioorg Med Chem Lett, 2018).

SMILES strings stand for the structures.

As usually defined, the half-life is the time in which the quantity being followed falls by half. By EC50 is commonly meant the concentration at which the effect is half-maximal.

The test system of data set [1] is Mus musculus. Description: Antiobesity activity in diet-induced obesity C57Bl6/J mouse model assessed as basal glucose level in plasma at 3 mg/kg qd for 15 days measured on day 15 post 6 hrs fasting (reference value: 187 +/- 24 mg/dL). It counts as functional.
The test system of data set [2] is Mus musculus. Description: Antiobesity activity in diet-induced obesity C57Bl6/J mouse model assessed as final glucose level in plasma at 3 mg/kg qd for 15 days measured on day 15 post 6 hrs fasting (reference value: 184 +/- 30 mg/dL). It counts as functional.
Data set [3] deals with Mus musculus. Description: Antiobesity activity in diet-induced obesity C57Bl6/J mouse model assessed as change in plasma glucose level at 3 mg/kg qd for 15 days measured on day 15 post 6 hrs fasting. It counts as functional.
Data set [4] concerns Mus musculus. Put plainly: Antiobesity activity in diet-induced obesity C57Bl6/J mouse model assessed as basal insulin level in plasma at 3 mg/kg qd for 15 days measured on day 15 post 6 hrs fasting (reference value: 16959 +/- 4943 pg/ml). It counts as functional.
Data set [5] concerns Mus musculus. Put plainly: Antiobesity activity in diet-induced obesity C57Bl6/J mouse model assessed as final insulin level in plasma at 3 mg/kg qd for 15 days measured on day 15 post 6 hrs fasting (reference value: 7304 +/- 2967 pg/ml). It counts as functional.
The subject of data set [6] is Mus musculus. Put plainly: Antiobesity activity in diet-induced obesity C57Bl6/J mouse model assessed as change in plasma insulin level at 3 mg/kg qd for 15 days measured on day 15 post 6 hrs fasting. It counts as functional.
Another data set concerns the target Cytochrome P450 3A4 (Homo sapiens, UniProt P08684). Description: Inhibition of CYP3A4 (unknown origin). It counts as ADME.
For a further data set, the target named is Cytochrome P450 2D6 (Homo sapiens, UniProt P10635). Put plainly: Inhibition of CYP2D6 (unknown origin). In kind it is ADME.
A further data set has as its target T1, Cytochrome P450 1A2 (Homo sapiens, UniProt P05177).
T1 sequence (P05177 whole entry): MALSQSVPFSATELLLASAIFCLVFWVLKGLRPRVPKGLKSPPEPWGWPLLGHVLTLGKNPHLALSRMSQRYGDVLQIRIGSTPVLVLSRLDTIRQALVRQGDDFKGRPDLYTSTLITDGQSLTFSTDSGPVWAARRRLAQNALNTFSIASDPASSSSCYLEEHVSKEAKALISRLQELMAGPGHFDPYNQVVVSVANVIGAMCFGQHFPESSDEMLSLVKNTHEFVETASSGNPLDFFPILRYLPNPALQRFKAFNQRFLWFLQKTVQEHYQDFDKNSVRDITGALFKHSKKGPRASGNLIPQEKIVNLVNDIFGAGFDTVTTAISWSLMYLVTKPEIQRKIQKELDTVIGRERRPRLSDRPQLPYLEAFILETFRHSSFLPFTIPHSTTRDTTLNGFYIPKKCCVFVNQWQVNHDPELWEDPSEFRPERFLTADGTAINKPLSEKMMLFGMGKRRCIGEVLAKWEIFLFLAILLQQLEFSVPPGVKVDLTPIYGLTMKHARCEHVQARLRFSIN
Description: Inhibition of CYP1A2 (unknown origin). It counts as ADME.

The target in the next data set is Cytochrome P450 2C9 (Homo sapiens, UniProt P11712). Put plainly: Inhibition of CYP2C9 (unknown origin). In kind it is ADME.
In a further data set the target is Cytochrome P450 2C19 (Homo sapiens, UniProt P33261). Description: Inhibition of CYP2C19 (unknown origin). It counts as ADME.
The nature of data set [7]: Half life in human liver microsomes. It counts as ADME, microsome. For orientation: Microsomes from liver hold many membrane-bound enzymes, among them those of drug oxidation.
Data set [8] in a line: Half life in mouse liver microsomes. It counts as ADME, microsome.
Data set [9] in a line: Half life in rat liver microsomes. It counts as ADME, microsome.
The nature of data set [10]: Protein binding in human plasma. In kind it is ADME, cell-free. Conditions: read-out: PPB (converted).
A short description of data set [11]: Protein binding in mouse plasma. In kind it is ADME, cell-free. Conditions: read-out: PPB (converted).
A short description of data set [12]: Protein binding in rat plasma. It counts as ADME, cell-free. Conditions: read-out: PPB (converted).
The target of data set [13] is T2, Free fatty acid receptor 4 (Homo sapiens, UniProt Q5NUL3).
T2 sequence (Q5NUL3 whole entry): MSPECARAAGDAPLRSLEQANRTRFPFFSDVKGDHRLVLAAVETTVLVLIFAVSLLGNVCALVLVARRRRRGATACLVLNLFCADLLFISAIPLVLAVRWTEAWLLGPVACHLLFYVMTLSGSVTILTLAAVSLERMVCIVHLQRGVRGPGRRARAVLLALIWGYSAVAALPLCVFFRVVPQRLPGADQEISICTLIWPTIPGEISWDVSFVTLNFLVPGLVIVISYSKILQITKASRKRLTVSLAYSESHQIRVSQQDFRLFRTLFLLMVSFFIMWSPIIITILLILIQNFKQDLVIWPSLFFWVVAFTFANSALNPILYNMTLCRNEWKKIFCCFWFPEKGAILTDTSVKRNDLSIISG
Put plainly: Agonist activity at recombinant human GPR120 short isoform expressed in HEK293 cells assessed as intracellular calcium flux measured for 300 secs at 1 sec time interval by Fluo-4 NW based FLIPR assay. It counts as functional, cell-based. In a few lines:
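Human GPR120 calcium-flux assay in HEK-293 cells; values are averages of n > 2 runs, SEM < ±25%.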
Background: Calcium assays in cells follow changes in intracellular calcium, usually with a dye or a luminescent sensor.

Data set [14] in a line: Stability of the compound in air assessed as oxidation. It counts as physicochemical.

Sequence of Cytochrome P450 3A4 (P08684 whole entry): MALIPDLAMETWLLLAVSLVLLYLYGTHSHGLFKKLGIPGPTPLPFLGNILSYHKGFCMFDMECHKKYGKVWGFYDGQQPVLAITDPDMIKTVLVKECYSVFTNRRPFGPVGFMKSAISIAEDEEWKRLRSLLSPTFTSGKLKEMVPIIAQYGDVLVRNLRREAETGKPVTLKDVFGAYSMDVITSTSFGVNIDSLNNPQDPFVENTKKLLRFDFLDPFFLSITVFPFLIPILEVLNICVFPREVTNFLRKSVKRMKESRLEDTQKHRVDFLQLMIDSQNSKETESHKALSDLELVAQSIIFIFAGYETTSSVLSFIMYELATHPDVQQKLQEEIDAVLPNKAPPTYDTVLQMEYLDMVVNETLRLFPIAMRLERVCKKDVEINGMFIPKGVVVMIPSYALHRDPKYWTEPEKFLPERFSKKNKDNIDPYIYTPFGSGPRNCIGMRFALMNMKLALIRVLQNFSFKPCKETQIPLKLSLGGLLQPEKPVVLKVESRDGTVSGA
Sequence of Cytochrome P450 2C9 (P11712 whole entry): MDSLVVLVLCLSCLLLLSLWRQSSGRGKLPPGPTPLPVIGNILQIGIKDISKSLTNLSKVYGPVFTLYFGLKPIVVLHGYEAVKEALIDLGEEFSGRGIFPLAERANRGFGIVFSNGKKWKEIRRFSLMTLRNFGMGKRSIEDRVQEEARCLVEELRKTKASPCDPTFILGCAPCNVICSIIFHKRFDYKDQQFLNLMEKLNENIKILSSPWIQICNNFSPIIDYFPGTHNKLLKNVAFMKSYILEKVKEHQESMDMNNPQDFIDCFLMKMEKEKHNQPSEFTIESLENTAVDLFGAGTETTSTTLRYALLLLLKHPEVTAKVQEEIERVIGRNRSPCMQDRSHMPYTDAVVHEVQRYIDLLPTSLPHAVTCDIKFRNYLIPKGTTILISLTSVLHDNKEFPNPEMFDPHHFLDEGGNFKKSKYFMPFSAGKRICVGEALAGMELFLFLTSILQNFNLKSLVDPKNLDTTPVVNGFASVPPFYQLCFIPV
Sequence of Cytochrome P450 2D6 (P10635 whole entry): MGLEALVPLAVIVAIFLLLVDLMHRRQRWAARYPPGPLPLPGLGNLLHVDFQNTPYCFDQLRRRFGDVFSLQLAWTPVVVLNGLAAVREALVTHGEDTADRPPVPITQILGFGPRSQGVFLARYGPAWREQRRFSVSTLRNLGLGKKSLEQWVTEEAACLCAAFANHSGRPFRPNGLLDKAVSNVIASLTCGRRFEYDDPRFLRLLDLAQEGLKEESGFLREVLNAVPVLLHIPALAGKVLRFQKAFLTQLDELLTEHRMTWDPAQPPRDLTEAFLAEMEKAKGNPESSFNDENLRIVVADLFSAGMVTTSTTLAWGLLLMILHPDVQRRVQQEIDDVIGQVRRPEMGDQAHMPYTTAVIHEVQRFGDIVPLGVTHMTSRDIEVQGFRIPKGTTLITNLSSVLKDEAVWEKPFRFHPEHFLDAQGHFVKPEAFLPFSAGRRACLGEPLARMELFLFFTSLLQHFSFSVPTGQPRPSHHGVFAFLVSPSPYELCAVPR
Sequence of Cytochrome P450 2C19 (P33261 whole entry): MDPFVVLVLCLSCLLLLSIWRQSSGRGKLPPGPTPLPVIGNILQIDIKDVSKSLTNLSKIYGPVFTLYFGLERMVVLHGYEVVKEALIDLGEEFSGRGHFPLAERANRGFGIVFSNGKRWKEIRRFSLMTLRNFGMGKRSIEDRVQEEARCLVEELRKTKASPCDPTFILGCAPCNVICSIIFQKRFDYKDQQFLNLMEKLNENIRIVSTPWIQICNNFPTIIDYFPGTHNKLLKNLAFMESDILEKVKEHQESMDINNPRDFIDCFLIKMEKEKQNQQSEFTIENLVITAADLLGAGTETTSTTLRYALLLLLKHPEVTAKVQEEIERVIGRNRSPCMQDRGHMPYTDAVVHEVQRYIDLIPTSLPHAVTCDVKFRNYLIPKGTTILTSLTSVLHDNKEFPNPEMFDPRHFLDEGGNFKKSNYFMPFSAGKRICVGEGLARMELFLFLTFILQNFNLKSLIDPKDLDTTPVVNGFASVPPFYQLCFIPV

For the molecule `CN(CCOc1ccc(CC2SC(=O)NC2=O)cc1)c1ccccn1` (centres undefined) [ROSIGLITAZONE], the Activity was 188 mg/dL with Mus musculus [1]; 148 mg/dL in the data set with Mus musculus [2]; -36.6 mg/dL in the data set on Mus musculus [3]; 15956 pg/mL in the data set with Mus musculus [4]; 1348 pg/mL in the data set on Mus musculus [5]; -5970 pg/mL with Mus musculus [6].

As to `CCc1ccc(-n2ccc(C(F)(F)F)c2COc2ccc(CCC(=O)O)c(F)c2F)cc1`, the INH was > 10 µM at Cytochrome P450 3A4; > 10 µM on Cytochrome P450 2D6; > 10 µM at Cytochrome P450 1A2; 7 µM on Cytochrome P450 2C9; 9 µM on Cytochrome P450 2C19. In addition, the half-life in data set [7] was 15 min; in data set [8], 7 min; in data set [9] it was < 4 min. For the same molecule, the fraction unbound was 0.0002 in [10], 0.0014 in data set [11] and 0.0008 in data set [12].

`O=C(O)CCc1cc(F)c(OCc2c(C(F)(F)F)ccn2-c2ccccc2)c(F)c1`: in data set [13], the EC50 was 100 to 101 nM.

`O=C(O)CCc1ccc(OCc2c(C(F)(F)F)ccn2-c2ccc(Cl)cc2)c(F)c1F`: the Stability entry in data set [14] is “Stable”.

Regarding `COc1ccc(-n2ccc(C(F)(F)F)c2COc2c(F)cc(CCC(=O)O)cc2F)cc1`, the EC50 in data set [13] turned out to be 184 nM.

Consider `COC(=O)CCc1cc(F)c(OCc2c(C(F)(F)F)ccn2-c2ccc(Cl)cc2)c(F)c1`, for which, in [13], the EC50 is > 5000 nM.

As for `Cc1ccc(-n2ccc(C(F)(F)F)c2COc2c(F)cc(CCC(=O)O)cc2F)cc1`, the INH is > 10 µM on Cytochrome P450 3A4; > 10 µM at Cytochrome P450 2D6; > 10 µM at Cytochrome P450 1A2; 4.2 µM at Cytochrome P450 2C9; > 10 µM on Cytochrome P450 2C19. Besides, the half-life was 7 min in data set [7], 85 min in data set [8] and < 4 min in data set [9]. Besides, the fraction unbound in data set [10] was 0.0008; in data set [11], 0.0041; in [12] it was 0.0015.

In the case of `Cc1c(CCC(=O)O)ccc(OCc2c(C(F)(F)F)ccn2-c2ccc(Cl)cc2)c1C`, in data set [14], the Stability result is “Stable”.

Consider `Cc1c(CCC(=O)O)ccc(OCc2cccn2-c2ccc(Br)cc2)c1C`, for which the Stability entry in data set [14] is “Unstable”.
